Assay results from ChEMBL document CHEMBL3596149, “Thermodynamics and kinetic studies in the binding interaction of cyclic naphthalene diimide derivatives with double stranded DNAs” (Bioorg Med Chem, 2015).
Activity calls are given as the source filed them. The rule behind the calls is not given here.

Columns and labels:
Calf thymus DNA [1] = test: Binding affinity to calf thymus DNA assessed as association constant by stopped flow kinetics assay; type: nucleic-acid assay; details: Bos taurus
Method in brief: (§1)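 Ligand was mixed with DNA in a stopped-flow instrument, in 10 mM MES pH 6.25 with 0.1 M NaCl and 1 mM EDTA. Ligand to DNA base-pair ratio was 1:10. Absorbance was followed at the ligand maximum (383 nm). Traces were fitted to a single exponential, and apparent rate constants were plotted against DNA concentration.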

Calf thymus DNA [2] = test: Binding affinity to calf thymus DNA assessed as change in entropy by thermodynamics analysis; type: nucleic-acid assay; details: Bos taurus
Method in brief: (§2)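 Binding constants for CT-DNA were obtained by UV-vis titration at 20–27.5°C in 10 mM MES pH 6.25 with 0.1 M NaCl and 1 mM EDTA. ΔH and ΔS were taken from a van't Hoff plot of lnK vs 1/T. ΔG at 25°C came from the Gibbs equation.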

[3] = Binding affinity to poly[d(A-T)]2 DNA (unknown origin) assessed as hypochromicity by UV-vis titration method
Method in brief: (§3)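 Titration was the same as the UV-vis binding titration: 6.7 µM ligand, 10 mM MES pH 6.25, 100 mM NaCl, 1 mM EDTA, 25°C. Hypochromicity was calculated as H% = (A383 free − A383 bound)/A383 free × 100.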

[4] = Binding affinity to poly[d(G-C)]2 DNA (unknown origin) assessed as dissociation constant by stopped flow kinetics assay
Method in brief: (§4)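 Dissociation was SDS-driven and measured by stopped-flow. Equal volumes of 1% SDS and ligand–DNA complex (ligand:bp 1:10) were mixed rapidly. Buffer was 10 mM MES pH 6.25 with 100 mM NaCl and 1 mM EDTA. Absorbance was recorded over time, and k_d was obtained by nonlinear fitting of the trace.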

[5] = Binding affinity to poly[d(A-T)]2 DNA (unknown origin) assessed as association constant by stopped flow kinetics assay; method in brief: as §1
[6] = Selectivity index, ratio of binding constant K for calf thymus DNA to binding constant K for poly[d(G-C)]2 DNA (unknown origin)
Method in brief: (§5)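 The ratio uses binding constants from UV-vis Scatchard/McGhee–von Hippel titrations. Conditions were 6.7 µM ligand, 25°C, 10 mM MES pH 6.25, 100 mM NaCl, 1 mM EDTA.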

Calf thymus DNA [7] = test: Binding affinity to calf thymus DNA assessed as dissociation constant by stopped flow kinetics assay; type: nucleic-acid assay, Bos taurus; method in brief: as §4
[8] = Binding affinity to poly[d(G-C)]2 DNA (unknown origin) assessed as hypochromicity by UV-vis titration method; method in brief: as §3
[9] = Binding affinity to poly[d(A-T)]2 DNA (unknown origin) assessed as dissociation constant by stopped flow kinetics assay; method in brief: as §4
Calf thymus DNA [10] = test: Binding affinity to calf thymus DNA assessed as hypochromicity by UV-vis titration method; type: nucleic-acid assay; details: Bos taurus; method in brief: as §3
Calf thymus DNA [11] = test: Binding affinity to calf thymus DNA assessed as change in free energy at 25 degC by thermodynamics analysis; type: nucleic-acid assay; details: Bos taurus; method in brief: as §2
Calf thymus DNA [12] = test: Binding affinity to calf thymus DNA assessed as delta(logK)/delta(log[Na+]) ratio at 0.05 to 0.125 M NaCl by UV-vis titration method; type: nucleic-acid assay; details: Bos taurus
Method in brief: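 Binding constants for CT-DNA were measured by UV-vis Scatchard titration in 10 mM MES pH 6.25 with 1 mM EDTA at varied NaCl. The ratio is the slope of log K plotted against −log[Na+].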

Calf thymus DNA [13] = test: Binding affinity to calf thymus DNA assessed as change in enthalpy by thermodynamics analysis; type: nucleic-acid assay; details: Bos taurus; method in brief: as §2
Nucleic Acid = test: Induction of DNA intercalation of pUC19 DNA assessed as compound level causing DNA re-supercoiling in presence of topoisomerase-1 incubated for 1 hr at 37 degC by electrophoresis method; type: nucleic-acid assay; details: Escherichia coli
Method in brief: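 pUC19 (0.25 µg) was preincubated with 5 U topoisomerase I for 5 min at 37°C. Reaction buffer was 35 mM Tris-HCl pH 8.0, 72 mM KCl, 5 mM MgCl2, 5 mM DTT, 5 mM spermidine and 0.1% BSA. Ligand (2.0–50 µM) was then added for 1 h at 37°C. After SDS/proteinase K treatment, extraction and ethanol precipitation, DNA was run on 1% agarose in TAE (18 V, 3.5 h) and GelStar-stained.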

[14] = Binding affinity to poly[d(G-C)]2 DNA (unknown origin) assessed as association constant by stopped flow kinetics assay; method in brief: as §1
[15] = Selectivity index, ratio of binding constant K for poly[d(A-T)]2 DNA (unknown origin) to binding constant K for poly[d(G-C)]2 DNA (unknown origin); method in brief: as §5
Calf thymus DNA [16] = test: Binding affinity to calf thymus DNA assessed as increase in positive and negative CD bands at 5 to 50 uM at 25 degC by CD spectroscopy; type: nucleic-acid assay; details: Bos taurus
Method in brief: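 Ligand at 5–50 µM was added to 100 µM/bp CT-DNA in 10 mM MES pH 6.25 with 100 mM NaCl and 1 mM EDTA, at 25°C. CD spectra were recorded, including the induced CD region at 320–400 nm.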

K (Calf thymus DNA [1]) [M⁻¹ s⁻¹]	deltaS (Calf thymus DNA [2]) [kcal/mol]	Activity [3] [%]	Kd [4] [s⁻¹]	K [5] [M⁻¹ s⁻¹]	Selectivity Index [6]	Activity [8] [%]	Kd [9] [s⁻¹]	Activity (Calf thymus DNA [10]) [%]	deltaG (Calf thymus DNA [11]) [kcal/mol]	Ratio (Calf thymus DNA [12])	deltaH (Calf thymus DNA [13]) [kcal/mol]	Activity (Nucleic Acid) [µM]	K [14] [M⁻¹ s⁻¹]	Selectivity Index [15]	Activity (Calf thymus DNA [16])	SMILES	Kd (Calf thymus DNA [7]) [s⁻¹]
60000	0.053	47	0.003	120000	9	61	0.15	60	-8	0.72	7.8	2	34000	9		O=C1NCCCN2CCN(CCCN3C(=O)c4ccc5c6c(ccc(c46)C3=O)C(=O)N(CCCN3CCN(CCCNC(=O)c4ccc1cc4)CC3)C5=O)CC2	0.1
120000	0.054	49	1	32000		61	4.2	60	-7	0.74	9.2	10	26000		Active	CN1CCCNC(=O)c2ccc(cc2)C(=O)NCCCN(C)CCCN2C(=O)c3ccc4c5c(ccc(c35)C2=O)C(=O)N(CCC1)C4=O	1.1
120000	0.003	60	0.3	260000		61	2.6	62	-7.6	0.83	-6.7		84000			CN(C)CCCN1C(=O)c2ccc3c4c(ccc(c24)C1=O)C(=O)N(CCCN(C)C)C3=O	1.1
